In ChEMBL document CHEMBL1154676, “Synthetic mRNA splicing modulator compounds with in vivo antitumor activity” (J Med Chem, 2009):

What was measured:
Ramos = experiment: Cytotoxicity against human Ramos cells after 72 hrs by XTT assay; assay type: functional, cell-based
Summary of the method: (§1)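 Cells grown at 37 °C, 5% CO2; HFF in DMEM with 10% FBS, PrEC in prostate epithelial growth medium. Adherent lines seeded overnight, suspension lines same day; compounds diluted from DMSO stocks into media at various final concentrations, 72 h exposure. XTT reagent added 4 h, absorbance 490 nm (reference 690 nm). Growth as % of vehicle; IC50 from sigmoidal dose-response fit; mean ± SEM, three independent experiments.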

CCRF-CEM = experiment: Growth inhibition of human CCRF-CEM cells by sulforhodamine B assay; assay type: functional
SNB-19 = experiment: Growth inhibition of human SNB19 cells by sulforhodamine B assay; assay type: functional
NCI-H522 = experiment: Growth inhibition of human NCI-H522 cells by sulforhodamine B assay; assay type: functional
Mus musculus [1] = experiment: Toxicity in NOD/SCID mouse assessed as sodium level at 5 to 50 mg/kg, […] for 5 days; assay type: organism-based; parameters: dose 5-50 mg/kg; conditions: in vivo, po, 120 h
SK-MEL-5 = experiment: Growth inhibition of human SK-MEL-5 cells by sulforhodamine B assay; assay type: functional
Mus musculus [2] = experiment: Toxicity in NOD/SCID mouse assessed as potassium level at 5 to 50 mg/kg, […]; assay type: organism-based; parameters: dose 5-50 mg/kg, route oral; conditions: in vivo, po, 120 h
RXF 393 = experiment: Growth inhibition of human RXF393 cells by sulforhodamine B assay; assay type: functional
ACHN = experiment: Growth inhibition of human ACHN cells by sulforhodamine B assay; assay type: functional
MV4-11 = experiment: Cytotoxicity against human MV4-11 cells after 72 hrs by XTT assay; assay type: functional, cell-based; conditions: MV4-11, 72 h; summary of the method: as §1
SNB-75 = experiment: Growth inhibition of human SNB75 cells by sulforhodamine B assay; assay type: functional
[3] = Antitumor activity against human JeKo1 cells transplanted in NOD/SCID mouse assessed as tumor volume treated iv for 5 days relative to control; assay type: functional, JeKo-1
Summary of the method: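 Female NOD/SCID mice bearing JeKo-1 tumors transplanted day 1; IV dosing from day 4, daily for five days, at 5, 10, 25 or 50 mg/kg in 3.0% DMSO/6.5% Tween 80/5% glucose, 4 per group. Volume = (length × width²)/2, measured thrice weekly; T/C = median treated tumor volume ÷ median control volume.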

MDA-MB-231 = experiment: Growth inhibition of human MDA-MB-231 cells by sulforhodamine B assay; assay type: functional
[4] = Cytotoxicity against human Rh30 cells after 72 hrs by XTT assay; assay type: functional, cell-based; conditions: SJRH30, 72 h; summary of the method: as §1
BT-549 = experiment: Growth inhibition of human BT549 cells by sulforhodamine B assay; assay type: functional
Mus musculus [5] = experiment: Toxicity in NOD/SCID mouse assessed as glucose at 5 to 50 mg/kg, […] for 5 days; assay type: organism-based; parameters: dose 5-50 mg/kg; conditions: in vivo, po, 120 h
PANC-1 = experiment: Cytotoxicity against human PANC1 cells after 72 hrs by XTT assay; assay type: functional, cell-based; conditions: PANC-1, 72 h; summary of the method: as §1
NCI/ADR-RES = experiment: Growth inhibition of human NCI/ADR-RES cells by sulforhodamine B assay; assay type: functional
UO-31 = experiment: Growth inhibition of human UO31 cells by sulforhodamine B assay; assay type: functional
OVCAR-4 = experiment: Growth inhibition of human OVCAR4 cells by sulforhodamine B assay; assay type: functional
PC-3 = experiment: Growth inhibition of human PC3 cells by sulforhodamine B assay; assay type: functional
LOX IMVI = experiment: Growth inhibition of human LOXIMVI cells by sulforhodamine B assay; assay type: functional
PrEC = experiment: Cytotoxicity against human PrEC cells after 72 hrs by XTT assay; assay type: cell-based; summary of the method: as §1
Mus musculus [6] = experiment: Toxicity in NOD/SCID mouse assessed as alanine aminotransferase level at 5 to 50 mg/kg, […] for 5 days; assay type: organism-based; parameters: dose 5-50 mg/kg, route oral; conditions: in vivo, po, 120 h
[7] = read-out: Log10GI50 (converted)
[8] = read-out: Log10LC50 (converted)

SMILES: CC(/C=C/[C@@H]1C[C@]2(CO2)CC(C)(C)O1)=C\C[C@H]1CC[C@@H](NC(=O)/C=C\[C@H](C)OC(=O)C(C)C)CC1
- IC50 (Ramos): 0.08 µM
- GI50 (CCRF-CEM; [7]): 0.0479 µM
- CC50 (CCRF-CEM; [8]): > 100 µM
- TGI (CCRF-CEM; read-out: Log10TGI (converted)): > 100 µM
- GI50 (SNB-19; [7]): 2 µM
- CC50 (SNB-19; [8]): > 100 µM
- TGI (SNB-19; read-out: Log10TGI (converted)): > 100 µM
- GI50 (NCI-H522; [7]): 0.316 µM
- CC50 (NCI-H522; [8]): 5.37 µM
- TGI (NCI-H522; read-out: Log10TGI (converted)): > 100 µM
- Activity (Mus musculus [1]): Non-toxic
- GI50 (SK-MEL-5; [7]): 0.316 µM
- CC50 (SK-MEL-5; [8]): 10.2 µM
- TGI (SK-MEL-5; read-out: Log10TGI (converted)): 1.95 µM
- Activity (Mus musculus [2]): Non-toxic
- GI50 (RXF 393; [7]): 0.229 µM
- CC50 (RXF 393; [8]): > 100 µM
- TGI (RXF 393; read-out: Log10TGI (converted)): 1.82 µM
- GI50 (ACHN; [7]): 0.537 µM
- CC50 (ACHN; [8]): > 100 µM
- TGI (ACHN; read-out: Log10TGI (converted)): 75.9 µM
- IC50 (MV4-11): 0.3 µM
- GI50 (SNB-75; [7]): 5.37 µM
- CC50 (SNB-75; [8]): > 100 µM
- TGI (SNB-75; read-out: Log10TGI (converted)): > 100 µM
- T/C [3]: <=42%
- GI50 (MDA-MB-231; [7]): 0.955 µM
- CC50 (MDA-MB-231; [8]): > 100 µM
- TGI (MDA-MB-231; read-out: Log10TGI (converted)): > 100 µM
- IC50 [4]: 0.69 µM
- GI50 (BT-549; [7]): 0.138 µM
- CC50 (BT-549; [8]): > 100 µM
- TGI (BT-549; read-out: Log10TGI (converted)): 0.776 µM
- Activity (Mus musculus [5]): Non-toxic
- IC50 (PANC-1): 3.87 µM
- GI50 (NCI/ADR-RES; [7]): 0.501 µM
- CC50 (NCI/ADR-RES; [8]): > 100 µM
- TGI (NCI/ADR-RES; read-out: Log10TGI (converted)): > 100 µM
- GI50 (UO-31; [7]): 3.98 µM
- CC50 (UO-31; [8]): > 100 µM
- TGI (UO-31; read-out: Log10TGI (converted)): > 100 µM
- GI50 (OVCAR-4; [7]): 1.51 µM
- CC50 (OVCAR-4; [8]): > 100 µM
- TGI (OVCAR-4; read-out: Log10TGI (converted)): > 100 µM
- GI50 (PC-3; [7]): 0.479 µM
- CC50 (PC-3; [8]): > 100 µM
- TGI (PC-3; read-out: Log10TGI (converted)): 38 µM
- GI50 (LOX IMVI; [7]): 0.0794 µM
- CC50 (LOX IMVI; [8]): 55 µM
- IC50 (PrEC): 7.01 µM
- Activity (Mus musculus [6]): Non-toxic
